Measured values as given in ChEMBL document CHEMBL1152649, “Synthesis, cytotoxicity and human telomerase inhibition activities of a series of 1,2-heteroannelated anthraquinones and anthra[1,2-d]imidazole-6,11-dione homologues” (2009).
Calls of active or inactive are those of the source. No cut-off for these calls is given here.

Assays:
MDA-MB-231 = assay: Growth inhibition of human MDA-MB-231 cells; type: functional
Method in brief: (§1)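 NCI 60 cancer cell line screen run per the Developmental Therapeutics Program protocol. Dose–response curves were plotted against log10 drug concentration for each cell line within its subpanel, and mean graph midpoint values were calculated.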

BT-549 = assay: Growth inhibition of human BT549 cells; type: functional; method in brief: as §1
[1] = Cytotoxicity against human H1299 cells at 1 uM after 48 hrs by MTT assay; type: functional; conditions: NCI-H1299, 48 h
Method in brief: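 H1299 non-small cell lung cancer cells were grown in RPMI 1640 with 10% FBS, penicillin and streptomycin at 37 °C under 5% CO2. About 2 × 10³ cells per well were seeded and left 24 h. Compounds were dissolved fresh in DMSO, diluted into complete medium and applied for 48 h. MTT was then added for 4 h at 37 °C, followed by lysis buffer (20% SDS, 50% DMF) for 16 h, and absorbance was read at 550 nm.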

[2] = target: Telomerase reverse transcriptase (Homo sapiens) (UniProt O14746); assay: Inhibition of telomerase in human H1299 cells up to 100 uM by TRAP assay; type: cell-based
Sequence of Telomerase reverse transcriptase (Homo sapiens) (O14746 whole entry): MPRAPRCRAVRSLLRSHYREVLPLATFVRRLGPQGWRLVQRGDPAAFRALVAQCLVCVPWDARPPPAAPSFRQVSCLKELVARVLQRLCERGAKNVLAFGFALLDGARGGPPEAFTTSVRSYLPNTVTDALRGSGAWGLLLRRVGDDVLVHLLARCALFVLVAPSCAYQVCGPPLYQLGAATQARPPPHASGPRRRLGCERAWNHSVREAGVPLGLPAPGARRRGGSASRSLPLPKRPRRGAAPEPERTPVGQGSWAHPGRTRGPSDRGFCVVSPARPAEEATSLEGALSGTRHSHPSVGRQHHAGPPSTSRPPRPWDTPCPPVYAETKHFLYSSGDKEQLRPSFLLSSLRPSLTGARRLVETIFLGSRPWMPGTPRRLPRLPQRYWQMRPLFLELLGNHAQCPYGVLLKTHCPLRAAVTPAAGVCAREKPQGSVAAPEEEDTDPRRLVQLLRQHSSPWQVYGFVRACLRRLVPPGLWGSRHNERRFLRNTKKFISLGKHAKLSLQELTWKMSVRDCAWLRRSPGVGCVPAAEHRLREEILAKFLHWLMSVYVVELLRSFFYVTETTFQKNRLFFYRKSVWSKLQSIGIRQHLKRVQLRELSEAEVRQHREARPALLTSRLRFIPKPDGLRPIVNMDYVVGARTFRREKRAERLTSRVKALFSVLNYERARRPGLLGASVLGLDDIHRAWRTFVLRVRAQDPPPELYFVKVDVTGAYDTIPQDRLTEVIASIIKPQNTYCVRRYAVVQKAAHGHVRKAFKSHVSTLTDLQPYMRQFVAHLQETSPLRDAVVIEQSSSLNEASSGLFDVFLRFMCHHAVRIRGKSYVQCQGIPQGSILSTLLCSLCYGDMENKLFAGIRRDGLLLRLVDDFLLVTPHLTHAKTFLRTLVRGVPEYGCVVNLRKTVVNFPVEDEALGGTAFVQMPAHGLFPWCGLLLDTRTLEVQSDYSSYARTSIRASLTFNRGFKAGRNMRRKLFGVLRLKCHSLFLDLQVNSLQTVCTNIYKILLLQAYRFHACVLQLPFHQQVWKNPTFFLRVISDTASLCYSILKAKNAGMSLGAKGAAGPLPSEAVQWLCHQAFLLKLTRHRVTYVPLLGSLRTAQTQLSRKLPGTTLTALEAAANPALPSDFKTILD
Method in brief: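 PCR-based telomeric repeat amplification protocol (TRAP). The telomerase source was total lysate of H1299 lung cancer cells, with protein measured against BSA standards. Controls were extract without inhibitor and RNase A-treated extract.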

HOP-62 [3] = assay: Antiproliferative activity against human HOP62 cells assessed as cell growth at 10 uM; type: functional; conditions: read-out: Activity
Method in brief: (§2)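 NCI 60 cell line panel, single-dose screen (10^-5 M) run by the developmental therapeutics program protocol. Results are given as growth percent of treated cells relative to untreated control cells for each line.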

OVCAR-5 = assay: Antiproliferative activity against human OVCAR5 cells assessed as cell growth at 10 uM; type: functional; conditions: read-out: Activity; method in brief: as §2
K562 [4] = assay: Antiproliferative activity against human K562 cells assessed as cell growth at 10 uM; type: functional; conditions: read-out: Activity; method in brief: as §2
[5] = Antiproliferative activity against human RPMI8266 cells assessed as cell growth at 10 uM; type: functional; conditions: read-out: Activity; method in brief: as §2
SN12C = assay: Antiproliferative activity against human SN12C cells assessed as cell growth at 10 uM; type: functional; conditions: read-out: Activity; method in brief: as §2
SK-MEL-2 = assay: Antiproliferative activity against human SK-MEL-2 cells assessed as cell growth at 10 uM; type: functional; conditions: read-out: Activity; method in brief: as §2
UACC-257 = assay: Antiproliferative activity against human UACC257 cells assessed as cell growth at 10 uM; type: functional; conditions: read-out: Activity
Method in brief: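 NCI 60 cell line panel, single dose (10^-5 M), run per the Developmental Therapeutics Program protocol (one dose mean graph). Each result is the growth percentage of treated cells relative to untreated control cells.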

DU-145 [6] = assay: Antiproliferative activity against human DU145 cells assessed as cell growth at 10 uM; type: functional; conditions: read-out: Activity; method in brief: as §2
SF-539 = assay: Antiproliferative activity against human SF539 cells assessed as cell growth at 10 uM; type: functional; conditions: read-out: Activity; method in brief: as §2
SNB-19 [7] = assay: Antiproliferative activity against human SNB19 cells assessed as cell growth at 10 uM; type: functional; conditions: read-out: Activity; method in brief: as §2
K562 [8] = assay: Growth inhibition of human K562 cells; type: functional; method in brief: as §1
A549 = assay: Growth inhibition of human A549 cells; type: functional; method in brief: as §1
HOP-62 [9] = assay: Growth inhibition of human HOP62 cells; type: functional; method in brief: as §1
NCI-H322M = assay: Growth inhibition of human NCI-H322M cells; type: functional; method in brief: as §1
NCI-H460 = assay: Growth inhibition of human NCI-H460 cells; type: functional; method in brief: as §1
HCT-15 = assay: Growth inhibition of human HCT15 cells; type: functional; method in brief: as §1
KM12 [10] = assay: Growth inhibition of human KM12 cells; type: functional; method in brief: as §1
SW-620 = assay: Growth inhibition of human SW620 cells; type: functional
Method in brief: (§3)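 Assayed in the NCI 60 human cancer cell line panel under the Developmental Therapeutics Program protocol. For each line, dose–response curves were plotted against log10 drug concentration. In the one-dose screen at 10^-5 M, growth was given as percent of untreated control cells, and mean graph midpoint values were averaged.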

SF-268 = assay: Growth inhibition of human SF268 cells; type: functional; method in brief: as §3
SNB-19 [11] = assay: Growth inhibition of human SNB19 cells; type: functional; method in brief: as §3
U-251 = assay: Growth inhibition of human U251 cells; type: functional; method in brief: as §3
MDA-MB-435 = assay: Growth inhibition of human MDA-MB-435 cells; type: functional; method in brief: as §1
UACC-62 = assay: Growth inhibition of human UACC62 cells; type: functional; method in brief: as §3
OVCAR-3 = assay: Growth inhibition of human OVCAR-3 cells; type: functional; method in brief: as §1
OVCAR-4 = assay: Growth inhibition of human OVCAR4 cells; type: functional; method in brief: as §1
786-0 = assay: Growth inhibition of human 786-0 cells; type: functional; method in brief: as §1
A498 = assay: Growth inhibition of human A498 cells; type: functional; method in brief: as §1
ACHN = assay: Growth inhibition of human ACHN cells; type: functional; method in brief: as §1
PC-3 = assay: Growth inhibition of human PC3 cells; type: functional; method in brief: as §3
DU-145 [12] = assay: Growth inhibition of human DU145 cells; type: functional; method in brief: as §1
NCI-H226 = assay: Antiproliferative activity against human NCI-H226 cells assessed as cell growth at 10 uM; type: functional; conditions: read-out: Activity; method in brief: as §2
COLO 205 = assay: Antiproliferative activity against human COLO205 cells assessed as cell growth at 10 uM; type: functional; conditions: read-out: Activity; method in brief: as §2
KM12 [13] = assay: Antiproliferative activity against human KM12 cells assessed as cell growth at 10 uM; type: functional; conditions: read-out: Activity; method in brief: as §2
[14] = target: Telomerase reverse transcriptase (Homo sapiens) (UniProt O14746); assay: Inhibition of TERT in human H1299 cells assessed as residual transcriptional activity at 1 uM after 24 hrs by SEAP reporter gene assay; values are per cent of control
[15] = read-out: LC50 (the source's name)

`CCc1nc2ccc3c(c2[nH]1)C(=O)c1ccccc1C3=O` showed a GI50 (MDA-MB-231) of 8.86 µM, a TGI (MDA-MB-231) greater than 100 µM and a GI50 (BT-549) of 9.3 µM. For the same compound, the TGI (BT-549) was greater than 100 µM, the viability at 1 µM [1] was 88% and the inhibition [2] was “inactive”. It also gave a growth at 10 µM (HOP-62 [3]) of 97.7%, a growth at 10 µM (OVCAR-5) of 102% and a growth at 10 µM (K562 [4]) of 64.4%. For the same compound, the growth at 10 µM [5] was 56.2%, the growth at 10 µM (SN12C) was 68.5% and the growth at 10 µM (SK-MEL-2) was 40.1%. It also gave a growth at 10 µM (UACC-257) of 39.7%, a growth at 10 µM (DU-145 [6]) of 61.6% and a growth at 10 µM (SF-539) of 83.2%. For the same compound, the growth at 10 µM (SNB-19 [7]) was 74.9%, the GI50 (K562 [8]) was greater than 100 µM and the TGI (K562 [8]) was greater than 100 µM. For the same compound, the GI50 (A549) was 28.5 µM, the TGI (A549) was greater than 100 µM and the CC50 (A549; [15]) was greater than 100 µM. The GI50 (HOP-62 [9]) was 32.2 µM, the TGI (HOP-62 [9]) was greater than 100 µM and the CC50 (HOP-62 [9]; [15]) was greater than 100 µM. The GI50 (NCI-H322M) was 4.87 µM, the TGI (NCI-H322M) was greater than 100 µM and the CC50 (NCI-H322M; [15]) was greater than 100 µM. It also gave a GI50 (NCI-H460) of 5.27 µM, a TGI (NCI-H460) greater than 100 µM and a CC50 (NCI-H460; [15]) greater than 100 µM. The GI50 (HCT-15) was 3.39 µM, the TGI (HCT-15) was greater than 100 µM and the CC50 (HCT-15; [15]) was greater than 100 µM. It also gave a GI50 (KM12 [10]) of 7.69 µM, a TGI (KM12 [10]) greater than 100 µM and a CC50 (KM12 [10]; [15]) greater than 100 µM. It also gave a GI50 (SW-620) of 19.8 µM, a TGI (SW-620) greater than 100 µM and a CC50 (SW-620; [15]) greater than 100 µM. It also gave a GI50 (SF-268) of 20.3 µM, a TGI (SF-268) greater than 1000 µM and a CC50 (SF-268; [15]) greater than 100 µM. The GI50 (SNB-19 [11]) was 18.1 µM, the TGI (SNB-19 [11]) was greater than 100 µM and the CC50 (SNB-19 [11]; [15]) was greater than 100 µM. For the same compound, the GI50 (U-251) was 16.3 µM, the TGI (U-251) was greater than 100 µM and the CC50 (U-251; [15]) was greater than 100 µM. For the same compound, the GI50 (MDA-MB-435) was 30.3 µM, the TGI (MDA-MB-435) was greater than 100 µM and the CC50 (MDA-MB-435; [15]) was greater than 100 µM. It also gave a GI50 (UACC-62) of 8.09 µM, a TGI (UACC-62) greater than 100 µM and a CC50 (UACC-62; [15]) greater than 100 µM. The GI50 (OVCAR-3) was 16.5 µM, the TGI (OVCAR-3) was greater than 100 µM and the CC50 (OVCAR-3; [15]) was greater than 100 µM. For the same compound, the GI50 (OVCAR-4) was 25.7 µM, the TGI (OVCAR-4) was greater than 100 µM and the CC50 (OVCAR-4; [15]) was greater than 100 µM. The GI50 (786-0) was 43.6 µM, the TGI (786-0) was greater than 100 µM and the CC50 (786-0; [15]) was greater than 100 µM. For the same compound, the GI50 (A498) was greater than 100 µM, the TGI (A498) was greater than 100 µM and the CC50 (A498; [15]) was greater than 100 µM. The GI50 (ACHN) was 3.29 µM, the TGI (ACHN) was greater than 100 µM and the CC50 (ACHN; [15]) was greater than 100 µM. For the same compound, the GI50 (PC-3) was 28.2 µM, the TGI (PC-3) was greater than 100 µM and the CC50 (PC-3; [15]) was greater than 100 µM. For the same compound, the GI50 (DU-145 [12]) was 9.43 µM, the TGI (DU-145 [12]) was greater than 100 µM and the CC50 (DU-145 [12]; [15]) was greater than 100 µM. The growth at 10 µM (NCI-H226) was 75.9%, the growth at 10 µM (COLO 205) was 69.7% and the growth at 10 µM (KM12 [13]) was 72.9%. For the same compound, the residual activity [14] was 70%.
